From PubChem BioAssay AID602343 (The Scripps Research Institute Molecular Screening Center, 2012) come the findings set out here.

As a reminder, the inhibition is the relative decrease from the control value, in per cent.

The target of one assay is Monoacylglycerol lipase ABHD6 (Mus musculus) (UniProt Q8R2Y0). Put plainly: brain ABHD6 inhibition after oral dosing, late-stage follow-up, in vivo study for DAGLb inhibitor project, gel-based competitive ABPP, fluorescence, mouse, set 2 (AID 602343). As to conditions: stronger effect = higher value, dose or concentration not given here. The procedure, abridged: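 Material: ABHD6 in brain membrane fraction from orally dosed C57 black mice; Amount: brain membrane protein at 1 mg/mL; Also added: HT-01 probe, 1 µM; Timing: Brains taken 4 h post-dose, probe labeling 30 min at 37 °C; Technique: in-gel fluorescence band density; Benchmarks: vehicle high, gel background low.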
Sequence of Monoacylglycerol lipase ABHD6 (Mus musculus) (Q8R2Y0 whole entry, looked up): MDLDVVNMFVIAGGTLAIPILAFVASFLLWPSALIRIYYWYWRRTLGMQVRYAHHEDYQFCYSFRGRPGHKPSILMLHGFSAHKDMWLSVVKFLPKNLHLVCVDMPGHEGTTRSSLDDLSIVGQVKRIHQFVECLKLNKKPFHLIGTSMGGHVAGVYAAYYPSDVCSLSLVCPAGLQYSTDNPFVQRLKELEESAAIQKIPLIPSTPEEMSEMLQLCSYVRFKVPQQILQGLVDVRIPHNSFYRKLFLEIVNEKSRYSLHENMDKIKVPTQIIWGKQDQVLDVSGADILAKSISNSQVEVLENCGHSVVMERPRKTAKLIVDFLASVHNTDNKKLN
With `O=C(N1CCCCC1Cc1ccccc1)n1cc(-c2ccc(-c3ccccc3)cc2)nn1` (centres undefined), the inhibition was 100%.
In the case of `COc1ccc(-c2ccc(-c3cn(C(=O)N4CCCCC4c4ccccc4)nn3)cc2)cc1` (centres undefined), the inhibition is 99%.
On the same count and under the same terms, with `COc1ccccc1-c1ccc(-c2cn(C(=O)N3CCCCC3Cc3ccccc3)nn2)cc1` (centres undefined) the figure was 99%.

Still in this assay, the particulars now being: measured here: inhibition at 1 mg/kg p.o., stronger effect = higher value.
Take `O=C(N1CCCCC1Cc1ccccc1)n1cc(-c2ccc(-c3ccccc3)cc2)nn1` (centres undefined): the inhibition came to 0%.
`COc1ccc(-c2ccc(-c3cn(C(=O)N4CCCCC4c4ccccc4)nn3)cc2)cc1` (centres undefined) yielded an inhibition of 55%.
For the molecule `COc1ccccc1-c1ccc(-c2cn(C(=O)N3CCCCC3Cc3ccccc3)nn2)cc1` (centres undefined), the inhibition is 30%.

Staying with this assay, now noted: measured here: inhibition at 5 mg/kg p.o., stronger effect = higher value.
Molecule `O=C(N1CCCCC1Cc1ccccc1)n1cc(-c2ccc(-c3ccccc3)cc2)nn1` (centres undefined) yielded an inhibition of 99%.
On the same count and under the same terms, to `COc1ccc(-c2ccc(-c3cn(C(=O)N4CCCCC4c4ccccc4)nn3)cc2)cc1` (centres undefined) belongs 55%.
The same measure, in the same setting: with `COc1ccccc1-c1ccc(-c2cn(C(=O)N3CCCCC3Cc3ccccc3)nn2)cc1` (centres undefined) the figure was 95%.
